Measurements from ChEMBL document CHEMBL4330094, “Potent Metabolic Sialylation Inhibitors Based on C-5-Modified Fluorinated Sialic Acids” (J Med Chem, 2019).
Active and inactive are the calls of the source. No cut-off for these calls is given here.

What was measured:
[1] = Inhibition of sialyltransferase in mouse EL4 cells assessed as decrease in lectin binding after 3 days by biotinylated MAL2 lectin and streptavidin-PE based flow cytometry; type: cell-based
Method in brief: (§1)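 Each cell line was incubated 3 days with increasing compound concentrations or equivalent DMSO. Cells were stained with biotinylated MALII (5 µg/ml) in carbo-free blocking buffer with 1 mM CaCl/MgCl for 45-60 min at 4 °C, washed in PBS/1% BSA/0.02% azide, then stained with streptavidin-PE for 20 min at 4 °C. For flow cytometry, MFI was normalized to control as % lectin binding.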

[2] = system: B16-F10; test: Effect on total cell surface glycosylation in mouse B16F10 cells assessed as inhibition of biotinylated WGA-lectin binding at 102.4 uM after 3 days by flow cytometry; type: cell-based; settings: b16-f10, 72 h
Method in brief: (§2)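 B16-F10 cells were exposed 3 days to 102.4 µM compound or DMSO. Staining used biotinylated lectins (AAL 5, PNA 5, GSL-I 1, LCA 1, PHA-L 1, PSA 1, SJA 1, WGA 1 µg/ml) in carbo-free blocking buffer with 1 mM CaCl and 1 mM MgCl for 45-60 min at 4 °C, then streptavidin-PE for 20 min at 4 °C. Flow cytometry read-out was MFI, mean ± SEM from two independent experiments.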

[3] = system: B16-F10; test: Effect on total cell surface glycosylation in mouse B16F10 cells assessed as inhibition of biotinylated PSA-lectin binding at 102.4 uM after 3 days by flow cytometry; type: cell-based; settings: b16-f10, 72 h; method in brief: as §2
[4] = system: B16-F10; test: Relative inhibitory potency, ratio of SiaFAc to compound EC50 for inhibition of sialyltransferase in mouse B16-F10 cells; type: cell-based
[5] = Inhibition of sialyltransferase in human THP1 cells assessed as decrease in lectin binding after 3 days by biotinylated MAL2 lectin and streptavidin-PE based flow cytometry; type: cell-based; method in brief: as §1
[6] = system: B16-F10; test: Effect on total cell surface glycosylation in mouse B16F10 cells assessed as inhibition of biotinylated SJA-lectin binding at 102.4 uM after 3 days by flow cytometry; type: cell-based; settings: b16-f10, 72 h; method in brief: as §2
[7] = system: B16-F10; test: Inhibition of sialyltransferase in mouse B16-F10 cells assessed as recovery time for sialylation at 25.6 uM pretreated for 3 days followed by washing and re-seeding and measured after 6 days by biotinylated MAL2 lectin-based flow cytometry; type: cell-based
Method in brief: (§3)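 B16-F10 cells were pretreated 3 days with 25.6 or 51.2 µM compound or DMSO, washed, reseeded, and sampled daily for 6 days. They were stained with biotinylated MALII (5 µg/ml, 45-60 min, 4 °C) plus streptavidin-PE. Flow cytometry MFI was normalized to control as % lectin binding.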

[8] = system: B16-F10; test: Cytotoxicity against mouse B16F10 cells assessed as reduction in metabolic activity at <51.2 uM after 3 days by MTT assay; type: ADME, cell-based; settings: b16-f10, 72 h
[9] = Inhibition of sialyltransferase in mouse B16F10 cells assessed as decrease in lectin binding after 3 days by biotinylated MAL2 lectin and streptavidin-PE based flow cytometry; type: cell-based; method in brief: as §1
[10] = system: B16-F10; test: Effect on total cell surface glycosylation in mouse B16F10 cells assessed as inhibition of biotinylated PHA-L lectin binding at 102.4 uM after 3 days by flow cytometry; type: cell-based; settings: b16-f10, 72 h; method in brief: as §2
[11] = system: B16-F10; test: Inhibition of sialyltransferase in mouse B16-F10 cells assessed as recovery time for sialylation at 51.2 uM pretreated for 3 days followed by washing and re-seeding and measured after 6 days by biotinylated MAL2 lectin-based flow cytometry; type: cell-based; method in brief: as §3
[12] = system: B16-F10; test: Effect on total cell surface glycosylation in mouse B16F10 cells assessed as inhibition of biotinylated AAL-lectin binding at 102.4 uM after 3 days by flow cytometry; type: cell-based; settings: b16-f10, 72 h; method in brief: as §2
[13] = system: B16-F10; test: Effect on total cell surface glycosylation in mouse B16F10 cells assessed as inhibition of biotinylated GSL1-lectin binding at 102.4 uM after 3 days by flow cytometry; type: cell-based; settings: b16-f10, 72 h; method in brief: as §2
[14] = Inhibition of sialyltransferase in HEK293 cells assessed as decrease in lectin binding after 3 days by biotinylated MAL2 lectin and streptavidin-PE based flow cytometry; type: cell-based, Homo sapiens; method in brief: as §1
[15] = system: B16-F10; test: Cytotoxicity against mouse B16F10 cells assessed as reduction in metabolic activity at 204.8 uM after 3 days by MTT assay; type: ADME, cell-based; settings: b16-f10, 72 h
[16] = target: N-acylneuraminate cytidylyltransferase (Mus musculus, UniProt Q99KK2); test: Prodrug activation in mouse B16F10 cells assessed as CMAS-mediated CMP-SiaFR levels at 51.2 uM after 1 to 24 hrs using fluorinated compounds by reverse-phase ion pairing chromatography/triple quadrupole mass spectrometric analysis; type: cell-based
Method in brief: (§4)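 B16-F10 cells were incubated 1, 2, 4, 8 or 24 h with 51.2 µM fluorinated analogue or DMSO. Cells were washed with ammonium carbonate buffer (pH 7.4) and snap-frozen in liquid nitrogen. Extraction was twice for 3 min with cold 40% acetonitrile/40% methanol/20% water, followed by centrifugation for 3 min and vacuum drying.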

[17] = system: B16-F10; test: Inhibition of sialyltransferase in mouse B16-F10 cells assessed as reduction in CMP-Sia pool at 51.2 uM after 1 to 24 hrs using fluorinated compounds by reverse-phase ion pairing chromatography/triple quadrupole mass spectrometric analysis; type: cell-based; method in brief: as §4
[18] = Inhibition of sialyltransferase in mouse 9464D cells assessed as decrease in lectin binding after 3 days by biotinylated MAL2 lectin and streptavidin-PE based flow cytometry; type: cell-based; method in brief: as §1
[19] = Inhibition of sialyltransferase in human HeLa cells assessed as decrease in lectin binding after 3 days by biotinylated MAL2 lectin and streptavidin-PE based flow cytometry; type: cell-based; method in brief: as §1
[20] = system: B16-F10; test: Effect on total cell surface glycosylation in mouse B16F10 cells assessed as inhibition of biotinylated LCA-lectin binding at 102.4 uM after 3 days by flow cytometry; type: cell-based; settings: b16-f10, 72 h; method in brief: as §2
[21] = system: B16-F10; test: Effect on total cell surface glycosylation in mouse B16F10 cells assessed as inhibition of biotinylated PNA lectin binding at 102.4 uM after 3 days by flow cytometry; type: cell-based; settings: b16-f10, 72 h; method in brief: as §2

Sequence of N-acylneuraminate cytidylyltransferase (Q99KK2 whole entry): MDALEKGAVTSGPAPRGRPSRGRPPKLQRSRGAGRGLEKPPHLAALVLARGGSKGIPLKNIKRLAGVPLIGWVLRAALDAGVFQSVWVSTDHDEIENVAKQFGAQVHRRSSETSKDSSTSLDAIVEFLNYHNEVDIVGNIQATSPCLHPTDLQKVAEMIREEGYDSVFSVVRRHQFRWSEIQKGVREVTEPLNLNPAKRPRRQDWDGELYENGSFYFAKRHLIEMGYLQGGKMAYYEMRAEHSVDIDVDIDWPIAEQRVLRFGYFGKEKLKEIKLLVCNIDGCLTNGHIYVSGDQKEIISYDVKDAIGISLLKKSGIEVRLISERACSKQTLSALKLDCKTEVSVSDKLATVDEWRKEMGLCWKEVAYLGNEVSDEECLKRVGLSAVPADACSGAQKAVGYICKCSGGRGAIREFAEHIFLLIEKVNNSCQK

SMILES | EC50 [1] | Activity [2] | Activity [3] | Ratio EC50 [4] | EC50 [5] | Activity [6] | sialylation recovery time [7] | Activity [8] | EC50 [9] | Activity [10] | TIME [11] | Activity [12] | Activity [13] | EC50 [14] | Activity [15] | Drug metabolism [16] | EC50 [18] | EC50 [19] | Activity [20] | Activity [21] | other results
C#CCOC(=O)N[C@H]1[C@H]([C@H](OC(C)=O)[C@@H](COC(C)=O)OC(C)=O)OC(OC(C)=O)(C(=O)OC)[C@H](F)[C@@H]1OC(C)=O (stereo partly specified) | 51 µM | Non-Toxic | Non-Toxic | 37 | 0.42 µM | Non-Toxic | Active | Non-Toxic | 0.72 µM | Non-Toxic | 120 to 144 h | Non-Toxic | Non-Toxic | 1.19 µM | Non-Toxic | Metabolite_Detected | 10.7 µM | 1.65 µM | Non-Toxic | Non-Toxic | inhibition [17]: Active
CCOC(=O)N[C@H]1[C@H]([C@H](OC(C)=O)[C@@H](COC(C)=O)OC(C)=O)OC(OC(C)=O)(C(=O)OC)[C@H](F)[C@@H]1OC(C)=O (stereo partly specified) | 42 µM | Non-Toxic | Non-Toxic | 15 | 0.45 µM | Non-Toxic | Active | Non-Toxic | 1.78 µM | Non-Toxic | 120 to 144 h | Non-Toxic | Non-Toxic | 2.02 µM | Non-Toxic | Metabolite_Detected | 8.91 µM | 2.02 µM | Non-Toxic | Non-Toxic | inhibition [17]: Active
C#CCCC(=O)N[C@H]1[C@H]([C@H](OC(C)=O)[C@@H](COC(C)=O)OC(C)=O)OC(OC(C)=O)(C(=O)OC)[C@H](F)[C@@H]1OC(C)=O (stereo partly specified) | > 102 µM | Non-Toxic | Non-Toxic | 1 | 10.4 µM | Non-Toxic | Active | Non-Toxic | 40.6 µM | Non-Toxic | 48 to 72 h | Non-Toxic | Non-Toxic | 26.2 µM | Non-Toxic | Metabolite_Detected | > 102 µM | 62.3 µM | Non-Toxic | Non-Toxic | –
COC(=O)C1(OC(C)=O)O[C@@H]([C@H](OC(C)=O)[C@@H](COC(C)=O)OC(C)=O)[C@H](NC(C)=O)[C@@H](OC(C)=O)[C@H]1F (stereo partly specified) | > 102 µM | Non-Toxic | Non-Toxic | – | 8.5 µM | Non-Toxic | Active | Non-Toxic | 26.8 µM | Non-Toxic | 48 to 72 h | Non-Toxic | Non-Toxic | 45.2 µM | Non-Toxic | Metabolite_Detected | > 102 µM | 53 µM | Non-Toxic | Non-Toxic | –
